Test results published in PubChem BioAssay AID504623 (Broad Institute, 2011).
Inconclusive results are not listed. Activity calls are given as the source filed them.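 How the source made its calls: active means mean replicate inhibition of at least 25% with at least 60% of replicates reaching that level; inconclusive means only one of the two criteria is met; inactive means neither criterion met.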

Test system: SUM159 tumorsphere formation, imaging count, 8-9 days
Test: inhibition of SUM159 tumorsphere formation, late-stage follow-up, orthogonal assay for breast cancer stem cell project, imaging, SUM159 cells, single point, dry powder (AID 504623)
Conditions: at 25 µM; hits give high values
In short: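 Material: SUM159 tumorsphere culture. Buffer or medium: medium plus 0.5% methylcellulose. Timing: 8-day incubation, 37 °C. Detection: Brightfield imaging at 2x, 9 sites/well. Format: Low-attachment wells.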

Cc1cc(Cl)ccc1OCC(=O)N/N=C/c1ccc[nH]1
inhibition: 3.98% (inactive)

O=C(COc1ccc(Cl)cc1Cl)N/N=C/c1ccc[nH]1
inhibition: -22.3% (inactive)

COc1cccc(OCc2ccc(C(=O)Nc3nc(C)cs3)o2)c1
inhibition: -6.02% (inactive)

CC(C)c1ccc(/C=C/C(=O)NC2=NCCS2)cc1
inhibition: 10.4% (inactive)

Cc1csc(NC(=O)c2ccc(COc3cccc(Cl)c3)o2)n1
inhibition: 19.5% (inactive)

Cc1csc(NC(=O)c2ccc(COc3ccccc3F)o2)n1
inhibition: 4.83% (inactive)

CC(C)c1ccc(/C=C/C(=O)Nc2ccccc2)cc1
inhibition: 62.4%

O=C(/C=C/c1ccc(-c2ccccc2)cc1)NC1=NCCS1
inhibition: 4.08% (inactive)

Cc1csc(NC(=O)c2ccc(COc3cccc(OC(F)(F)F)c3)o2)n1
inhibition: 22.2% (inactive)

Cc1csc(NC(=O)c2ccc(COc3cccc(C#N)c3)o2)n1
inhibition: 44.2%

Cc1csc(NC(=O)c2ccc(COc3ccccc3)o2)n1
inhibition: 21.4% (inactive)

CC(C)(C)c1ccc2c(c1)OC(C(=O)N/N=C/c1ccc[nH]1)CO2 (centres undefined)
inhibition: 34.1%

O=C(COc1c(Cl)cc(Cl)cc1Cl)N/N=C/c1ccc[nH]1
inhibition: -7.47% (inactive)

CC(C)(C)c1ccc(C2CC2C(=O)N/N=C/c2ccc[nH]2)cc1 (centres undefined)
inhibition: 62.8%
